Test results published in ChEMBL document CHEMBL5724801, “EUbOPEN Chemogenomics Library - Multiplex” (2024).
Several values for one entry are separate records, joined by “and”; a condition that tells them apart may be missing. Equal values may be shown once.

test system: U2OS; assay: Multiplex assay against U2OS; assay type: toxicity, cell-based; settings: human, 12 h, 1 µM, compound concentration 1 uM
Outline: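 On a CQ1 microscope at 37°C and 5% CO2, live cells were imaged after compound addition. They had been stained at seeding with Hoechst33342, BioTracker Green Microtubule Cytoskeleton Dye, MitoTracker Red and Annexin V Alexa Fluor 680. CellPathfinder machine-learning gating assigned cells to Hoechst high-intensity objects or normal cells, normal cells to healthy, pyknosed or fragmented nuclei, and pyknosed cells to mitotic or apoptotic. Tubulin, mitochondrial-mass and membrane-permeability phenotypes are per cents of healthy-nucleus cells.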

Row | Structure (SMILES) | Population Apoptotic (%) | Population Fragmented Nuclei (%) | Population Healthy Nuclei (%) | Population Hoechst High Intensity Objects (%) | Population Membrane Permeable-Phenotype (%) | Population Mitochondria Different-Phenotype (%) | Population Mitotic Cells (%) | Population Normal (%) | Population Pyknosed Nuclei (%) | Population Tubulin-Different-Phenotype (%)
1 | Cl.NCCc1ccc(O)c(O)c1 [DOPAMINE HYDROCHLORIDE] | 100% and 83% | 23% and 15% | 67% and 72% | 3% and 1% | 5% and 8% | 1% and 2% | 0% and 16% | 96% and 98% | 9% and 11% | 2% and 5%
2 | COCCCN1CCC(NC(=O)c2cc(Cl)c(N)c3c2OCC3)CC1 [PRUCALOPRIDE] | 84% and 87% | 30% and 21% | 63% and 71% | 1% and 0% | 7% and 12% | 3% and 7% | 15% and 12% | 98% and 99% | 6% and 7% | 4% and 8%

same assay, conditions: human, 12 h, 1 µM, compound concentration 1 uM

Row | Structure (SMILES) | Total Cell Count
3 | Cl.NCCc1ccc(O)c(O)c1 [DOPAMINE HYDROCHLORIDE] | 237 and 104
4 | COCCCN1CCC(NC(=O)c2cc(Cl)c(N)c3c2OCC3)CC1 [PRUCALOPRIDE] | 207 and 110

same assay, conditions: human, 12 h, 10 µM, compound concentration 10 uM

Row | Structure (SMILES) | Population Apoptotic (%) | Population Fragmented Nuclei (%) | Population Healthy Nuclei (%) | Population Hoechst High Intensity Objects (%) | Population Membrane Permeable-Phenotype (%) | Population Mitochondria Different-Phenotype (%) | Population Mitotic Cells (%) | Population Normal (%) | Population Pyknosed Nuclei (%) | Population Tubulin-Different-Phenotype (%)
5 | Cl.NCCc1ccc(O)c(O)c1 [DOPAMINE HYDROCHLORIDE] | 80% and 75% | 21% and 18% | 65% and 76% | 3% and 0% | 2% and 4% | 1% | 20% and 25% | 96% and 100% | 12% and 4% | 1%
6 | COCCCN1CCC(NC(=O)c2cc(Cl)c(N)c3c2OCC3)CC1 [PRUCALOPRIDE] | 68% and 47% | 22% and 13% | 63% and 73% | 3% and 2% | 4% and 1% | 0% and 1% | 31% and 52% | 96% and 97% | 13% and 12% | 2% and 1%

same assay, conditions: human, 12 h, 10 µM, compound concentration 10 uM

Row | Structure (SMILES) | Total Cell Count
7 | Cl.NCCc1ccc(O)c(O)c1 [DOPAMINE HYDROCHLORIDE] | 204 and 95
8 | COCCCN1CCC(NC(=O)c2cc(Cl)c(N)c3c2OCC3)CC1 [PRUCALOPRIDE] | 238 and 140

same assay, conditions: human, 24 h, 1 µM, compound concentration 1 uM

Row | Structure (SMILES) | Population Apoptotic (%) | Population Fragmented Nuclei (%) | Population Healthy Nuclei (%) | Population Hoechst High Intensity Objects (%) | Population Membrane Permeable-Phenotype (%) | Population Mitochondria Different-Phenotype (%) | Population Mitotic Cells (%) | Population Normal (%) | Population Pyknosed Nuclei (%) | Population Tubulin-Different-Phenotype (%)
9 | Cl.NCCc1ccc(O)c(O)c1 [DOPAMINE HYDROCHLORIDE] | 90% and 80% | 18% and 14% | 69% and 77% | 4% and 1% | 7% and 4% | 2% and 1% | 10% and 20% | 95% and 98% | 11% and 7% | 5% and 2%
10 | COCCCN1CCC(NC(=O)c2cc(Cl)c(N)c3c2OCC3)CC1 [PRUCALOPRIDE] | 80% | 26% and 23% | 65% and 69% | 2% and 1% | 5% and 8% | 3% and 4% | 20% | 97% and 98% | 8% and 7% | 5% and 7%

same assay, conditions: human, 24 h, 1 µM, compound concentration 1 uM

Row | Structure (SMILES) | Total Cell Count
11 | Cl.NCCc1ccc(O)c(O)c1 [DOPAMINE HYDROCHLORIDE] | 263 and 132
12 | COCCCN1CCC(NC(=O)c2cc(Cl)c(N)c3c2OCC3)CC1 [PRUCALOPRIDE] | 247 and 132

same assay, conditions: human, 24 h, 10 µM, compound concentration 10 uM

Row | Structure (SMILES) | Population Apoptotic (%) | Population Fragmented Nuclei (%) | Population Healthy Nuclei (%) | Population Hoechst High Intensity Objects (%) | Population Membrane Permeable-Phenotype (%) | Population Mitochondria Different-Phenotype (%) | Population Mitotic Cells (%) | Population Normal (%) | Population Pyknosed Nuclei (%) | Population Tubulin-Different-Phenotype (%)
13 | Cl.NCCc1ccc(O)c(O)c1 [DOPAMINE HYDROCHLORIDE] | 92% and 87% | 18% and 15% | 70% and 77% | 2% and 0% | 4% and 1% | 0 | 8% and 12% | 97% and 99% | 10% and 7% | 1%
14 | COCCCN1CCC(NC(=O)c2cc(Cl)c(N)c3c2OCC3)CC1 [PRUCALOPRIDE] | 87% and 77% | 23% and 12% | 64% and 76% | 4% and 1% | 5% and 3% | 2 | 12% and 22% | 95% and 98% | 12% and 11% | 4% and 3%

same assay, conditions: human, 24 h, 10 µM, compound concentration 10 uM

Row | Structure (SMILES) | Total Cell Count
15 | Cl.NCCc1ccc(O)c(O)c1 [DOPAMINE HYDROCHLORIDE] | 245 and 111
16 | COCCCN1CCC(NC(=O)c2cc(Cl)c(N)c3c2OCC3)CC1 [PRUCALOPRIDE] | 280 and 161

same assay, conditions: human, 48 h, 1 µM, compound concentration 1 uM

Row | Structure (SMILES) | Population Apoptotic (%) | Population Fragmented Nuclei (%) | Population Healthy Nuclei (%) | Population Hoechst High Intensity Objects (%) | Population Membrane Permeable-Phenotype (%) | Population Mitochondria Different-Phenotype (%) | Population Mitotic Cells (%) | Population Normal (%) | Population Pyknosed Nuclei (%) | Population Tubulin-Different-Phenotype (%)
17 | Cl.NCCc1ccc(O)c(O)c1 [DOPAMINE HYDROCHLORIDE] | 90% and 89% | 17% and 14% | 70% and 73% | 2% | 5% and 7% | 3% and 4% | 9% and 10% | 97% | 11% | 4% and 3%
18 | COCCCN1CCC(NC(=O)c2cc(Cl)c(N)c3c2OCC3)CC1 [PRUCALOPRIDE] | 85% and 86% | 20% | 73% and 67% | 3% and 2% | 3% and 11% | 1% and 6% | 14% and 13% | 96% and 97% | 6% and 11% | 3% and 9%

same assay, conditions: human, 48 h, 1 µM, compound concentration 1 uM

Row | Structure (SMILES) | Total Cell Count
19 | Cl.NCCc1ccc(O)c(O)c1 [DOPAMINE HYDROCHLORIDE] | 363 and 172
20 | COCCCN1CCC(NC(=O)c2cc(Cl)c(N)c3c2OCC3)CC1 [PRUCALOPRIDE] | 352 and 199

same assay, conditions: human, 48 h, 10 µM, compound concentration 10 uM

Row | Structure (SMILES) | Population Apoptotic (%) | Population Fragmented Nuclei (%) | Population Healthy Nuclei (%) | Population Hoechst High Intensity Objects (%) | Population Membrane Permeable-Phenotype (%) | Population Mitochondria Different-Phenotype (%) | Population Mitotic Cells (%) | Population Normal (%) | Population Pyknosed Nuclei (%) | Population Tubulin-Different-Phenotype (%)
21 | Cl.NCCc1ccc(O)c(O)c1 [DOPAMINE HYDROCHLORIDE] | 85% and 100% | 18% and 14% | 66% and 76% | 2% and 1% | 7% and 2% | 3% and 2% | 14% and 0% | 97% and 98% | 14% and 8% | 5% and 2%
22 | COCCCN1CCC(NC(=O)c2cc(Cl)c(N)c3c2OCC3)CC1 [PRUCALOPRIDE] | 88% and 90% | 17% and 11% | 69% and 79% | 1% | 5% and 3% | 2% and 3% | 11% and 9% | 98% | 12% and 9% | 2% and 1%

same assay, conditions: human, 48 h, 10 µM, compound concentration 10 uM

Row | Structure (SMILES) | Total Cell Count
23 | Cl.NCCc1ccc(O)c(O)c1 [DOPAMINE HYDROCHLORIDE] | 338 and 179
24 | COCCCN1CCC(NC(=O)c2cc(Cl)c(N)c3c2OCC3)CC1 [PRUCALOPRIDE] | 347 and 245
